Experimental findings from ChEMBL document CHEMBL2029310 (Bioorg Med Chem Lett, 2012) are described below.

By IC50 is commonly meant the point on the concentration scale where inhibition reaches its midpoint.

Molecules are shown by their SMILES. Activity calls are given as the source filed them. The calls are words filed in the database; no cut-off is given here.

Experiment [1] concerns the target T1, Rap guanine nucleotide exchange factor 4 (Homo sapiens, UniProt Q8WZA2). The experiment is described as follows: Competitive inhibition of Epac2 using fluorescent nucleotide analog 8-NBD-cAMP by fluorescence analysis.
Target sequence in this assay (Q8WZA2 whole entry): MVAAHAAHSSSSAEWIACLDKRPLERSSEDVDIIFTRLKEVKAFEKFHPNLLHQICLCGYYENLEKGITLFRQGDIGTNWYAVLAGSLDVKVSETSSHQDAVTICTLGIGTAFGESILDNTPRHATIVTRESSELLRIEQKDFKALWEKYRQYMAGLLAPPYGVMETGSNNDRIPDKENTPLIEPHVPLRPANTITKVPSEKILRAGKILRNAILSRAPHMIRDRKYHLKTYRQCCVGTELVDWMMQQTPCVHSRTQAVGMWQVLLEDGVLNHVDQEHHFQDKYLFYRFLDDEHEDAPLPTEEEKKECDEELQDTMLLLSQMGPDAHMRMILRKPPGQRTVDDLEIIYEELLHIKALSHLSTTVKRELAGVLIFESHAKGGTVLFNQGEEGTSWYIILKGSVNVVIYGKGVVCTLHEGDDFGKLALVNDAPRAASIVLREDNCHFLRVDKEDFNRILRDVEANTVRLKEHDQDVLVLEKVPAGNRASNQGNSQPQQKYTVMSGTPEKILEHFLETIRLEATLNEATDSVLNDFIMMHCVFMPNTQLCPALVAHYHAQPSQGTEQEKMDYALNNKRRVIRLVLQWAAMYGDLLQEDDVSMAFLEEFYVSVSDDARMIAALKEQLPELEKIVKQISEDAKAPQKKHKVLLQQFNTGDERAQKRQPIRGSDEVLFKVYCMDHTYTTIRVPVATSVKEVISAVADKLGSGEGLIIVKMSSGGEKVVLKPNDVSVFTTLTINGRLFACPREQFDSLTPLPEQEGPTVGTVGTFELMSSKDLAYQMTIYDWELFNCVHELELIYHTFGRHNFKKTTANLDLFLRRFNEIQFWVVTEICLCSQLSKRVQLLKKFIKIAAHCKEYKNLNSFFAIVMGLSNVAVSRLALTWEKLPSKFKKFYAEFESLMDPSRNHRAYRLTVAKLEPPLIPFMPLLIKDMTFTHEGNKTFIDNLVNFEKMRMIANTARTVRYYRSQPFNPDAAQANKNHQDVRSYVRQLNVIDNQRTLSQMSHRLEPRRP
Experiment [2] has as its target T1, Rap guanine nucleotide exchange factor 4. Nature of the experiment: Inhibition of Epac2 at 25 uM in presence of equal molar concentration of cAMP.
Target sequence in this assay (Q8WZA2 whole entry, looked up): as the sequence (Q8WZA2 whole entry) above
Experiment [3] is described as follows: Inhibition of PKA type2 activation at 25 uM.
The nature of experiment [4]: Inhibition of PKA type1 activation at 25 uM.
Experiment [5] concerns the target T2, Rap guanine nucleotide exchange factor 3 (Homo sapiens) (UniProt O95398).
T2 sequence (whole entry): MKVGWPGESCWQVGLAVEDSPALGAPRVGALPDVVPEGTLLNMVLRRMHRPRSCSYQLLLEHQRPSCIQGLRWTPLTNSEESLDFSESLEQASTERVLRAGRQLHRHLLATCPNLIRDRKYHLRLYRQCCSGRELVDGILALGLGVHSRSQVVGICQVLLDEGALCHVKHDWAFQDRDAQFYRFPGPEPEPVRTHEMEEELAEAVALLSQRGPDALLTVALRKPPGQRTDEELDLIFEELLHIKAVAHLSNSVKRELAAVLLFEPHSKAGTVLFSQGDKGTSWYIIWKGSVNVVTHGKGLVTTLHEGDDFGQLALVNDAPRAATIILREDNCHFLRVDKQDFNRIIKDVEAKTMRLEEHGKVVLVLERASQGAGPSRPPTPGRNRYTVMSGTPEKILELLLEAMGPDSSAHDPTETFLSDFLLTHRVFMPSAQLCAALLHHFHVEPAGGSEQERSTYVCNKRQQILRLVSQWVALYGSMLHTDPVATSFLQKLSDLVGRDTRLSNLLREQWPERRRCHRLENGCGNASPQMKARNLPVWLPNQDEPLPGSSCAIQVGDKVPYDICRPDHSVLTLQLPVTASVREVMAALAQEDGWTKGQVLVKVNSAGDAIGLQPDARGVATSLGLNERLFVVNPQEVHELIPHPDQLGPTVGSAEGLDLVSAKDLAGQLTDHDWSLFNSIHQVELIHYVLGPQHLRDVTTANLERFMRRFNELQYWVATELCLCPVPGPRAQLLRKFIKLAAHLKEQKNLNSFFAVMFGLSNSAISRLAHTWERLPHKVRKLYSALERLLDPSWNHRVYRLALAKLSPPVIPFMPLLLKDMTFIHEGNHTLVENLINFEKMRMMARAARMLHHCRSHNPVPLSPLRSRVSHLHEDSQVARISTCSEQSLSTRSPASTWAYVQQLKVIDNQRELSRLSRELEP
Nature of the experiment: Inhibition of Epac1 at 25 uM in presence of equal molar concentration of cAMP.

In experiment [6] the target is T1, Rap guanine nucleotide exchange factor 4. The experiment is described as follows: Inhibition of cAMP-mediated recombinant Epac2 GEF activity at 25 uM by fluorescence analysis in presence of cAMP.
Target sequence in this assay (Q8WZA2 whole entry, looked up): as the sequence (Q8WZA2 whole entry) above
Experiment [7] has as its target T2, Rap guanine nucleotide exchange factor 3 (Homo sapiens). Nature of the experiment: Inhibition of recombinant Epac1-mediated Akt phosphorylation at S473 expressed in 007-AM-stimulated HEK293 cells at 10 uM administered 5 mins prior to 007-AM by Western blot analysis. Type of experiment: cell-based. The procedure, abridged: (§1)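 HEK293/Epac1 or HEK293/Epac2 cells were pretreated, or not, with 10 μM antagonist for 5 min. They were then stimulated with 10 μM 007-AM, the membrane-permeable Epac-selective agonist. Cell lysates were immunoblotted with PKB antibodies specific for phospho-Ser473 and phospho-Thr308.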

Experiment [8] concerns the target T1, Rap guanine nucleotide exchange factor 4. Nature of the experiment: Inhibition of recombinant Epac2-mediated Akt phosphorylation at T308 expressed in 007-AM-stimulated HEK293 cells at 10 uM administered 5 mins prior to 007-AM by Western blot analysis. It is filed as cell-based. In outline:
as §1
In general terms: A western blot detects proteins with antibodies after separation by electrophoresis.
Target sequence in this assay (Q8WZA2 whole entry, looked up): as the sequence (Q8WZA2 whole entry) above

The target in experiment [9] is T2, Rap guanine nucleotide exchange factor 3 (Homo sapiens). Nature of the experiment: Inhibition of recombinant Epac1-mediated Akt phosphorylation at T308 expressed in 007-AM-stimulated HEK293 cells at 10 uM administered 5 mins prior to 007-AM by Western blot analysis. Type of experiment: cell-based. The procedure, abridged:
as §1

Experiment [10] addresses T1, Rap guanine nucleotide exchange factor 4. The experiment is described as follows: Inhibition of recombinant Epac2-mediated Akt phosphorylation at S473 expressed in 007-AM-stimulated HEK293 cells at 10 uM administered 5 mins prior to 007-AM by Western blot analysis. It is filed as cell-based. The procedure, abridged: as §1
Target sequence in this assay (Q8WZA2 whole entry, looked up): as the sequence (Q8WZA2 whole entry) above
Experiment [11] concerns the target T2, Rap guanine nucleotide exchange factor 3 (Homo sapiens). The experiment is described as follows: Inhibition of recombinant Epac1-mediated Rap1-GDP exchange activity at 25 uM by fluorescence analysis in presence of cAMP.

As for `Cc1ccc(C)c(CSc2nc(C3CCN(C)CC3)c(C#N)c(=O)[nH]2)c1`, the IC50 in [1] came to 127 µM.

As to `Cc1ccc(C)c(CSc2nc(C3CCNCC3)c(C#N)c(=O)[nH]2)c1`, in experiment [1], the concentration for half-maximal inhibition (IC50) is greater than 300 µM.

In turn, `N#Cc1c(C2CCCCC2)nc(SCc2ccccc2)[nH]c1=O` yielded an IC50 in experiment [1] of 30.5 µM.

Take `N#Cc1c(C2CCCCC2)nc(SCC(=O)Nc2ccccc2)[nH]c1=O`: the IC50 in [1] was greater than 300 µM.

The compound `Cc1ccc(C)c(CSc2nc(C(C)C)c(C#N)c(=O)[nH]2)c1` yielded a half-maximal inhibitory concentration (IC50) in experiment [1] of 12.7 µM.

The compound `Cc1cc(C)c(CSc2nc(C3CCCCC3)c(C#N)c(=O)[nH]2)c(C)c1` yielded an IC50 in experiment [1] of 11.6 µM.

With `Cc1ccc(C)c(CSc2nc(C3CCCCC3)c(C#N)c(=O)[nH]2)c1`, in experiment [1], the IC50 worked out at 8.4 µM. Moreover, the inhibition result in [2] and in [5] was “Active” in each case. Also, the inhibition entry in experiment [3] and in [4] was “inactive” throughout.

Regarding `Cc1cc(C)cc(CSc2nc(C3CCCCC3)c(C#N)c(=O)[nH]2)c1`, the IC50 in experiment [1] is 7 µM.

Turning to `Cc1ccc(C)c(CSc2nc(C3CCCC3)c(C#N)c(=O)[nH]2)c1`, the inhibition result in experiment [6], in experiment [7], in experiment [8], in [9], in experiment [10] and in [11] was “Active” each time. The same compound gave an IC50 in experiment [1] of 5.9 µM. In addition, the inhibition result in experiment [3] and in experiment [4] was “inactive” throughout.

In turn, `Cc1cc(C)c(NC(=O)CSc2nc(C3CCCCC3)c(C#N)c(=O)[nH]2)c(C)c1` came in with an IC50 in [1] greater than 300 µM.

`Cc1ccc(NC(=O)CSc2nc(C3CCCCC3)c(C#N)c(=O)[nH]2)cc1` gave an IC50 in experiment [1] greater than 300 µM.

`N#Cc1c(C2CCCCC2)nc(SCC(=O)O)[nH]c1=O`: the half-inhibitory concentration (IC50) in experiment [1] was greater than 300 µM.

Compound `N#Cc1c(C2CCCCC2)nc(S)[nH]c1=O` returned an IC50 in [1] greater than 300 µM.

Take `Cc1ccc(CSc2nc(C3CCCCC3)c(C#N)c(=O)[nH]2)cc1`: the IC50 in experiment [1] worked out at 38.7 µM.

Compound `N#Cc1c(C2CCCCC2)nc(Nc2ccccc2)[nH]c1=O` gave an IC50 in experiment [1] greater than 300 µM.

On to `Cc1ccc(CSc2nc(C3CCCCC3)c(C#N)c(=O)[nH]2)c(C)c1`, for which the IC50 in experiment [1] was 15.7 µM.

As for `O=S(=O)(NCCNC/C=C/c1ccc(Br)cc1)c1cccc2cnccc12`, the inhibition entry in [3] and in experiment [4] was “Active” each time.

`Cc1ccc(C)c(CSc2nc(C3CC3)c(C#N)c(=O)[nH]2)c1`: the inhibition result in experiment [6], in [7], in experiment [8], in experiment [9] and in [10] was “Active” in each case. The compound further displayed an IC50 in [1] of 4 µM. Moreover, the inhibition result in experiment [3] and in [4] was “inactive” throughout.

In the case of `N#Cc1c(C2CCCCC2)nc(Nc2ccc(Cl)cc2)[nH]c1=O`, in experiment [1], the IC50 is greater than 300 µM.
